One data set deals with RKO. The data set can be described thus: Antiproliferative activity against human RKO cells expressing wild-type p53 by MTT assay. It counts as functional, cell-based. An outline of the steps:
(§1)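 MTT antiproliferation assay in human cancer lines: SJSA, HCT116 and RKO are wild-type p53; SW480 is mutant p53. IC50 came from one experiment run in duplicate.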
In general terms: Tetrazolium assays rely on reduction of a dye to a coloured formazan, in cell work by metabolically active cells.

Data set [1] has as its system Mus musculus. Briefly: AUC/dose in C57 mouse at 5 mg/kg, po. It counts as ADME, organism-based, Plasma. Set-up: dose 5 mg/kg, route oral. The conditions noted are these: in vivo. In outline:
(§2)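 Single-dose PK in male C57 mice, given orally (PO) or intravenously (IV). Plasma exposure (AUC normalized to dose, Cmax) was taken from the oral arms. Clearance and t1/2 were taken from the IV arms. F is oral bioavailability.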

Data set [2] in a line: Oral bioavailability in C57 mouse at 5 mg/kg. It is filed as ADME, organism-based. Particulars: in vivo. In outline: as §2
Data set [3] is described as follows: Total plasma clearance in C57 mouse at 2 mg/kg, iv. It is filed as ADME, organism-based. Also noted: dose 2 mg/kg, route intravenous. In outline: as §2
Data set [4] in a line: Intrinsic clearance in human liver microsomes at […] preincubated for 5 mins followed by NADPH addition by LC-MS/MS analysis. It counts as ADME. The conditions noted are these: read-out: CLH. In general terms: Liver microsomes are a subcellular fraction often used to study metabolism.
For data set [5], the system named is SJSA-1. Briefly: Antiproliferative activity against human SJSA cells expressing wild-type p53 by MTT assay.
The subject of data set [6] is SJSA-1. Briefly: Antitumor activity against human SJSA1 cells xenografted in nude mouse assessed as tumor regression at 10 mg/kg, po qd administered for 2 weeks. It is filed as functional, organism-based. Also noted: dose 10 mg/kg. (A xenograft is tissue or cells of one species grown in another, often human tumour cells in immunodeficient mice.)
The test system of the next data set is HCT-116. Briefly: Antiproliferative activity against human HCT116 cells expressing wild-type p53 by MTT assay. It counts as functional, cell-based. In outline: as §1
The subject of data set [7] is SJSA-1. Briefly: Antitumor activity against human SJSA1 cells xenografted in nude mouse assessed as tumor growth inhibition at 3 mg/kg, po qd administered for 2 weeks. It counts as functional, organism-based. Set-up: dose 3 mg/kg.
The test system of data set [8] is Mus musculus. Briefly: Toxicity in nude mouse xenografted with human SJSA1 cells assessed as body weight loss at 3 to 20 mg/kg, po qd administered for 2 weeks. It is filed as organism-based, SJSA-1. Set-up: dose 3-20 mg/kg, route oral. Particulars: in vivo, 336 h.
Data set [9] is described as follows: Apparent terminal half life in C57 mouse at 2 mg/kg, iv. It counts as ADME, organism-based. Also noted: dose 2 mg/kg, route intravenous. The conditions noted are these: in vivo, read-out: betat1/2(app) (converted). An outline of the steps:
as §2

Data set [10] in a line: Cmax in C57 mouse at 5 mg/kg, po. It is filed as ADME, organism-based. Set-up: dose 5 mg/kg, route oral. The conditions noted are these: in vivo. In outline: as §2
A further data set concerns SW480. Briefly: Antiproliferative activity against human SW480 cells expressing p53 mutant by MTT assay.
The test system of data set [11] is SJSA-1. Briefly: Antiproliferative activity against human SJSA cells expressing wild-type p53 by MTT assay.
Data set [12] in a line: Oral bioavailability in C57 mouse at 10 mg/kg. It is filed as ADME, organism-based. The conditions noted are these: in vivo. In outline:
as §2

Data set [13] has as its system Mus musculus. The data set can be described thus: AUC/dose in C57 mouse at 10 mg/kg, po. It counts as ADME, organism-based, Plasma. Also noted: dose 10 mg/kg, route oral. Particulars: in vivo. An outline of the steps: as §2
The nature of data set [14]: Total plasma clearance in C57 mouse at 2.5 mg/kg, iv. It is filed as ADME, organism-based. Set-up: dose 2.5 mg/kg, route intravenous. In outline:
as §2

Data set [15] in a line: Cmax in C57 mouse at 10 mg/kg, po. It counts as ADME, organism-based. Set-up: dose 10 mg/kg, route oral. The conditions noted are these: in vivo. In outline: as §2
Data set [16] in a line: Apparent terminal half life in C57 mouse at 2.5 mg/kg, iv. It is filed as ADME, organism-based. Also noted: dose 2.5 mg/kg, route intravenous. Particulars: in vivo, read-out: betat1/2(app) (converted). In outline: as §2
A short description of data set [17]: Oral bioavailability in C57 mouse at 25 mg/kg. It counts as ADME, organism-based. The conditions noted are these: in vivo. An outline of the steps: as §2
Data set [18] in a line: Apparent terminal half life in C57 mouse at 0.64 mg/kg, iv. It is filed as ADME, organism-based. Set-up: dose 0.64 mg/kg, route intravenous. The conditions noted are these: in vivo, read-out: betat1/2(app) (converted). An outline of the steps: as §2
Data set [19] relates to SJSA-1. The data set can be described thus: Antitumor activity against human SJSA1 cells xenografted in nude mouse assessed as tumor regression at 6.25 mg/kg, po qd administered for 2 weeks. It is filed as functional, organism-based. Also noted: dose 6.25 mg/kg.
Data set [20] in a line: Total plasma clearance in C57 mouse at 0.64 mg/kg, iv. It is filed as ADME, organism-based. Set-up: dose 0.64 mg/kg, route intravenous. In outline:
as §2

Data set [21] can be described thus: Cmax in C57 mouse at 25 mg/kg, po. It is filed as ADME, organism-based. Set-up: dose 25 mg/kg, route oral. Particulars: in vivo. In outline: as §2
Data set [22] has as its system Mus musculus. Briefly: AUC/dose in C57 mouse at 25 mg/kg, po. It is filed as ADME, organism-based, Plasma. Set-up: dose 25 mg/kg, route oral. Particulars: in vivo. In outline: as §2

Each structure is given as a SMILES string. Activity calls are given as the source filed them. The calls are words filed in the database; no cut-off is given here. A value given as a limit tells only on which side of the number the result lay.

For the compound `COc1cc(C(N)=O)ccc1NC(=O)[C@@H]1N[C@@H](CC(C)(C)C)[C@@]2(C(=O)Nc3cc(Cl)ncc32)[C@H]1c1cccc(Cl)c1F`, the outcome in the data set with RKO, in the data set on SJSA-1 [5], with SJSA-1 [6] and in the data set on HCT-116 was Active. Moreover, in the data set with Mus musculus [1], the AUC/dose came to 4.2 µg·h/mL/mg/kg. In [2], this compound registered a bioavailability of 46%. The same compound returned a clearance in [3] of 1.8 mL/min/kg. In addition, the CLint scaled in [4] stood at 10.2 mL/min/kg. Moreover, the TGI result in the data set with SJSA-1 [7] is “Active”. The Activity result in the data set with Mus musculus [8] was “Non-toxic”. Besides, the half-life in [9] is 3 h. The compound further had a maximum concentration (Cmax) in [10] of 2100 ng/mL.

For the compound `COc1cc(C(=O)O)ccc1NC(=O)[C@@H]1N[C@@H](CC(C)(C)C)[C@@]2(C(=O)Nc3ncccc32)[C@H]1c1cccc(Cl)c1F` (racemic), the IC50 is more than 30 µM in the data set on SW480 and 1.37 µM with SJSA-1 [11].

With `COc1cc(C(=O)O)ccc1NC(=O)[C@@H]1N[C@@H](CC(C)(C)C)[C@@]2(C(=O)Nc3ccncc32)[C@H]1c1cccc(Cl)c1F` (racemic), the IC50 in the data set with SW480 is more than 30 µM; in the data set with SJSA-1 [11], 22.7 µM.

As for `COc1cc(C(N)=O)ccc1NC(=O)C1NC(CC(C)(C)C)C2(C(=O)Nc3cc(Cl)ncc32)C1c1cccc(Cl)c1F` (racemic), the IC50 stood at 12.8 µM with SW480 and 0.014 µM with SJSA-1 [11].

Regarding `COc1cc(C(=O)O)ccc1NC(=O)[C@@H]1N[C@@H](CC(C)(C)C)[C@@]2(C(=O)Nc3cc(Cl)cnc32)[C@H]1c1cccc(Cl)c1F` (racemic), the half-maximal inhibitory concentration (IC50) in the data set on SW480 is more than 30 µM; in the data set with SJSA-1 [11], 0.061 µM.

For the compound `COc1cc(C(=O)O)ccc1NC(=O)[C@@H]1N[C@@H](CC(C)(C)C)[C@@]2(C(=O)Nc3cc(Cl)ncc32)[C@H]1c1cccc(Cl)c1F` (racemic), the IC50 is more than 30 µM with SW480 and 0.043 µM with SJSA-1 [11].

With `COc1cc(C(N)=O)ccc1NC(=O)[C@@H]1N[C@@H](CC(C)(C)C)[C@@]2(C(=O)Nc3ccncc32)[C@H]1c1cccc(Cl)c1F` (racemic), the values for the IC50 in the data set with SW480 and with SJSA-1 [11] were 13.4 µM and 2.11 µM, respectively.

Consider `COc1cc(C(N)=O)ccc1NC(=O)[C@@H]1N[C@@H](CC(C)(C)C)[C@@]2(C(=O)Nc3nc(Cl)ccc32)[C@H]1c1cccc(Cl)c1F` (racemic), for which the IC50 in the data set on SW480 was found to be 5.26 µM; with SJSA-1 [11], 0.067 µM.

In the case of `COc1cc(C(N)=O)ccc1NC(=O)[C@@H]1N[C@@H](CC(C)(C)C)[C@@]2(C(=O)Nc3cc(Cl)sc32)[C@H]1c1cccc(Cl)c1F`, the result in the data set with RKO, with SJSA-1 [5], with SJSA-1 [6] and in the data set on HCT-116 was Active. Also, the bioavailability in data set [12] came out at 92%. The CLint scaled in data set [4] turned out to be 2 mL/min/kg. The compound further came in with an AUC/dose with Mus musculus [13] of 1.5 µg·h/mL/mg/kg. Also, in [14], the clearance came out at 9.9 mL/min/kg. Further, the TGI entry with SJSA-1 [7] was “Active”. In data set [15], this compound gave a Cmax of 1300 ng/mL. The Activity entry with Mus musculus [8] is on record as “Non-toxic”. Moreover, the half-life in data set [16] was 3 h.

For the compound `COc1cc(C(=O)O)ccc1NC(=O)[C@@H]1N[C@@H](CC(C)(C)C)[C@@]2(C(=O)Nc3cc(Cl)sc32)[C@H]1c1cccc(Cl)c1F`, the result with RKO, in the data set on SJSA-1 [5] and with HCT-116 was Active. This compound also gave a bioavailability in [12] of 32%. Moreover, the AUC/dose with Mus musculus [13] turned out to be 0.08 µg·h/mL/mg/kg. For the same compound, the clearance in data set [14] was 68.6 mL/min/kg. The same compound registered a Cmax in data set [15] of 300 ng/mL. The half-life in data set [16] was 1.68 h.

`COc1cc(C(N)=O)ccc1NC(=O)[C@@H]1N[C@@H](CC(C)(C)C)[C@@]2(C(=O)Nc3cc(Cl)cnc32)[C@H]1c1cccc(Cl)c1F` (racemic): the half-inhibitory concentration (IC50) was determined as 5.9 µM with SW480 and 0.042 µM in the data set on SJSA-1 [11].

Turning to `COc1cc(C(N)=O)ccc1NC(=O)[C@@H]1N[C@@H](CC(C)(C)C)[C@@]2(C(=O)Nc3nc(Cl)ncc32)[C@H]1c1cccc(Cl)c1F` (racemic), the IC50 with SW480 is 10.7 µM; in the data set on SJSA-1 [11], 0.09 µM.

`COc1cc(C(=O)O)ccc1NC(=O)[C@@H]1N[C@@H](CC(C)(C)C)[C@@]2(C(=O)Nc3nc(Cl)ncc32)[C@H]1c1cccc(Cl)c1F` (racemic): the IC50 with SW480 is more than 30 µM; in the data set on SJSA-1 [11], 0.1 µM.

As to `COc1cc(C(=O)O)ccc1NC(=O)C1NC(CC(C)(C)C)C2(C(=O)Nc3cc(Cl)sc32)C1c1cccc(Cl)c1F` (racemic), the half-maximal inhibitory concentration (IC50) was 29.3 µM with SW480 and 0.009 µM in the data set on SJSA-1 [11].

Consider `COc1cc(C(N)=O)ccc1NC(=O)[C@@H]1N[C@@H](CC(C)(C)C)[C@@]2(C(=O)Nc3cc(Cl)ccc32)[C@H]1c1cccc(Cl)c1F`, for which the half-maximal inhibitory concentration (IC50) with SW480 amounted to 5.19 µM; in the data set with SJSA-1 [11] it was 0.013 µM. Besides, the bioavailability in data set [17] worked out at 92%. The half-life in [18] is 7.1 h. Also, the CLint scaled in data set [4] came out at 7.5 mL/min/kg. The outcome in the data set with SJSA-1 [19] was Active. Moreover, the clearance in data set [20] was 5.8 mL/min/kg. In data set [21], this compound displayed a maximum concentration (Cmax) of 5800 ng/mL. This compound yielded an AUC/dose in the data set with Mus musculus [22] of 3.7 µg·h/mL/mg/kg.

`COc1cc(C(N)=O)ccc1NC(=O)C1NC(CC(C)(C)C)C2(C(=O)Nc3cc(Cl)sc32)C1c1cccc(Cl)c1F` (racemic): the IC50 with SW480 is 7.87 µM; in the data set on SJSA-1 [11], 0.011 µM.

On to `COc1cc(C(=O)O)ccc1NC(=O)[C@@H]1N[C@@H](CC(C)(C)C)[C@@]2(C(=O)Nc3nc(Cl)ccc32)[C@H]1c1cccc(Cl)c1F` (racemic), for which the values for the IC50 in the data set with SW480 and in the data set on SJSA-1 [11] were 15.4 µM and 0.045 µM, respectively.

The bioavailability is dose-corrected exposure relative to a reference, in per cent. A high value points to good availability. As usually defined, the clearance is the volume of plasma or blood freed of the substance per unit of time. The Cmax is the highest concentration seen after dosing. As usually defined, the IC50 is the concentration that inhibits the measured activity by half. A lower IC50 goes with greater potency.
